Results as given in ChEMBL document CHEMBL1136228 (Bioorg Med Chem Lett, 2003).
Where “and” joins values, the source holds several entries; their conditions need not be identical. Equal entries are not always repeated.

Legend:
[1] = target: T1, Peroxisome proliferator-activated receptor gamma (Homo sapiens, UniProt P37231)
T1 sequence (P37231 whole entry): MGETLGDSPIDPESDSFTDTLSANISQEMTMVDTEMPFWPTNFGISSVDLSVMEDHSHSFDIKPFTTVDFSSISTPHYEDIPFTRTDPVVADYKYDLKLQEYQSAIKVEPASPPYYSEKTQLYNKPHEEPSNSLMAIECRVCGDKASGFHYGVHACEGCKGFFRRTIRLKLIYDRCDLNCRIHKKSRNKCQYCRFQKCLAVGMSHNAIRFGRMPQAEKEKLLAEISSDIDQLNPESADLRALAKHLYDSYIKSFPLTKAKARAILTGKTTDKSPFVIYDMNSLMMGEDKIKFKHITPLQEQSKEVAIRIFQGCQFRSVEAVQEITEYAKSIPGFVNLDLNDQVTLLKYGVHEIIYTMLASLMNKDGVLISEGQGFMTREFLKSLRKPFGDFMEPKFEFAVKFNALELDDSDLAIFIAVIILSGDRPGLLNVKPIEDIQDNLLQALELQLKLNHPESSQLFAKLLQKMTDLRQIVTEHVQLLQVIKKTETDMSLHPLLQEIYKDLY

[2] = target: T2, Peroxisome proliferator-activated receptor alpha (Homo sapiens, UniProt Q07869)
T2 sequence (Q07869 whole entry): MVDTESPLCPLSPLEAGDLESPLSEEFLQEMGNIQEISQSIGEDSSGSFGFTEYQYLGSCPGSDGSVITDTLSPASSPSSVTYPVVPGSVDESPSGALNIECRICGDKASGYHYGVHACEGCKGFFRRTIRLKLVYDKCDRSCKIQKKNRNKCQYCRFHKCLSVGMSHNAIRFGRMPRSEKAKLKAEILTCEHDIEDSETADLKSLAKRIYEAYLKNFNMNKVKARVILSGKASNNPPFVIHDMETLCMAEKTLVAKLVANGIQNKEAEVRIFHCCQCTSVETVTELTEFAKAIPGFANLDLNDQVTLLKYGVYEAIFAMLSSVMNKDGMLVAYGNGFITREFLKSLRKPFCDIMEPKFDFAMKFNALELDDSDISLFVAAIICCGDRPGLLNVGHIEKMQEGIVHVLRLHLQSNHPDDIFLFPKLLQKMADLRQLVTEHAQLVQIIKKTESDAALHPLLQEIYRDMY

[3] = target: T2, Peroxisome proliferator-activated receptor alpha; remark: listed apart in the source
[4] = target: T1, Peroxisome proliferator-activated receptor gamma; remark: listed apart in the source
Mus musculus [5] = experiment: Fasting plasma glucose level after 10 mg/kg peroral administration in db/db Mouse; assay type: functional; conditions: route oral
Procedure, shortened: (§1)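 db/db (lepr db-3J/lepr db-3J) mice dosed orally once daily for 11 days; fasting plasma glucose measured at day 11. Correction is expressed as mean glucose lowering, as a percentage of the difference between vehicle-treated db/db and lean control mice.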

Mus musculus [6] = experiment: Fasting plasma glucose levels after 30 mg/kg peroral administration in db/db Mouse; assay type: functional; conditions: route oral
Procedure, shortened: as §1

[7] = target: T1, Peroxisome proliferator-activated receptor gamma; experiment: Binding affinity towards peroxisome proliferator activated receptor gamma (PPAR gamma): Weakly active
[8] = target: T1, Peroxisome proliferator-activated receptor gamma; experiment: Binding affinity towards peroxisome proliferator activated receptor gamma (PPAR gamma); weakly active
[9] = target: T2, Peroxisome proliferator-activated receptor alpha; experiment: Binding affinity towards peroxisome proliferator activated receptor alpha (PPAR alpha); weakly active
Mus musculus [10] = experiment: Fasting plasma glucose levels after 1 mg/kg peroral administration in db/db Mouse; assay type: functional; conditions: route oral
Procedure, shortened: as §1

Mus musculus [11] = experiment: Fasting plasma glucose levels after 3 mg/kg peroral administration in db/db Mouse; assay type: functional; conditions: route oral
Procedure, shortened: as §1

Rattus norvegicus [12] = experiment: Body weight of Sprague-Dawley rat after 30 mg/kg peroral administration; conditions: route oral
Rattus norvegicus [13] = experiment: Heart weight of Sprague-Dawley rat after 30 mg/kg peroral administration; conditions: route oral
Rattus norvegicus [14] = experiment: Triglyceride change in Sprague-Dawley rat after 30 mg/kg peroral administration; conditions: route oral
Rattus norvegicus [15] = experiment: Total Cholesterol change in Sprague-Dawley rat after 30 mg/kg peroral administration; conditions: route oral
Rattus norvegicus [16] = experiment: Brown adipose tissue weight in Sprague-Dawley rat after 30 mg/kg peroral administration; conditions: route oral
Rattus norvegicus [17] = experiment: Body weight of Sprague-Dawley rat after 10 mg/kg peroral administration; conditions: route oral
Rattus norvegicus [18] = experiment: Heart weight of Sprague-Dawley rat after 10 mg/kg peroral administration; conditions: route oral
Rattus norvegicus [19] = experiment: Triglyceride change in Sprague-Dawley rat after 10 mg/kg peroral administration; conditions: route oral
Rattus norvegicus [20] = experiment: Total Cholesterol change in Sprague-Dawley rat after 10 mg/kg peroral administration; conditions: route oral
Rattus norvegicus [21] = experiment: Brown adipose tissue weight in Sprague-Dawley rat after 10 mg/kg peroral administration; conditions: route oral
Mus musculus [22] = experiment: Fasting plasma glucose levels after 15 mg/kg peroral administration in db/db Mouse; assay type: functional; conditions: route oral
Procedure, shortened: as §1

Mus musculus [23] = experiment: Fasting plasma glucose levels after 5 mg/kg peroral administration in db/db Mouse; assay type: functional; conditions: route oral
Procedure, shortened: as §1

[24] = Bioavailability was determined in rat; assay type: ADME, organism-based; conditions: in vivo
Mus musculus [25] = experiment: Fasting plasma glucose levels after 150 mg/kg peroral administration in db/db Mouse; assay type: functional; conditions: route oral
Procedure, shortened: as §1

[26] = target: T1, Peroxisome proliferator-activated receptor gamma; experiment: Binding affinity towards peroxisome proliferator activated receptor gamma (PPAR gamma); Not active
Procedure, shortened: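 Scintillation proximity (SPA) radioligand binding assay run at 15 C. The IC50 is converted to an apparent Ki with the Cheng-Prusoff equation.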

[27] = target: T2, Peroxisome proliferator-activated receptor alpha; experiment: Binding affinity towards human peroxisome proliferator activated receptor alpha (PPAR alpha) by HTRF assay; Weakly active
Rattus norvegicus [28] = experiment: Body weight of Sprague-Dawley rat after 150 mg/kg peroral administration; conditions: route oral
Rattus norvegicus [29] = experiment: Heart weight of Sprague-Dawley rat after 150 mg/kg peroral administration; conditions: route oral
Rattus norvegicus [30] = experiment: Triglyceride change in Sprague-Dawley rat after 150 mg/kg peroral administration; conditions: route oral
Rattus norvegicus [31] = experiment: Total Cholesterol change in Sprague-Dawley rat after 150 mg/kg peroral administration; conditions: route oral
Rattus norvegicus [32] = experiment: Brown adipose tissue weight in Sprague-Dawley rat after 150 mg/kg peroral administration; conditions: route oral

Row | Structure (SMILES) | Ki [1] [µM] | EC50 [2] [µM] | Ki [3] [µM] | EC50 [4] [µM] | FPG correction (Mus musculus [5]) [%] | Body weight (Rattus norvegicus [12]) [g] | Heart weight (Rattus norvegicus [13]) [g] | Change (Rattus norvegicus [14]) [%] | Change (Rattus norvegicus [15]) [%] | BAT weight (Rattus norvegicus [16]) [g] | further results
1 | CCCc1c(O)c(C(=O)CC)cc(Cl)c1OC(C(=O)O)c1ccccc1 (stereo not given) | 0.985 | 0.804 | 0.293 | 3.76 | – | – | – | – | – | – | –
2 | CCCc1cc2c(C(F)(F)F)noc2c(CCC)c1O[C@H](C(=O)O)c1ccccc1 | 0.618 | – | 0.012 | 0.194 | 50 | – | – | – | – | – | –
3 | COC(=O)c1cc(C)c(OC(C(=O)O)c2ccccc2)c(C)c1 (stereo not given) | > 10 | – | 0.225 | – | – | – | – | – | – | – | –
4 | CCCc1c(OC(C(=O)O)c2ccccc2)ccc2c(C(F)(F)F)noc12 (stereo not given) | – | 0.836 | 0.098 | 4.6 | – | – | – | – | – | – | FPG correction (Mus musculus [6]): -5%; Ki [7]: Partially active
5 | CCCc1cc2c(C(F)(F)F)noc2c(CCC)c1O[C@@H](C(=O)O)c1ccccc1 | – | – | – | 3.15 | – | – | – | – | – | – | Ki [8]: Partially active; Ki [9]: Partially active
6 | CCCc1cc2c(C(F)(F)F)noc2c(CCC)c1OC(C(=O)O)c1ccc(C(F)(F)F)cc1 (stereo not given) | 0.104 | 0.023 | 0.018 | 0.079 | 83 | 318 | 1.14 | -41 | -32 | 0.27 | FPG correction (Mus musculus [10]): 21%; FPG correction (Mus musculus [11]): 41%
7 | CCCc1cc(C(=O)CC)c(O)c(CCC)c1OC(C(=O)O)c1ccccc1 (stereo not given) | – | 0.037 | 0.081 | 1.09 | 42 | 294 | 1.06 | -8 | -7 | 0.34 | FPG correction (Mus musculus [6]): 55%; Ki [7]: Partially active; Body weight (Rattus norvegicus [17]): 290 g; Heart weight (Rattus norvegicus [18]): 1.11 g; Change (Rattus norvegicus [19]): -64%; Change (Rattus norvegicus [20]): -36%; BAT weight (Rattus norvegicus [21]): 0.29 g
8 | CCCc1cc2c(C(F)(F)F)noc2c(CCC)c1OC(C(=O)O)c1ccc(CCc2ccccn2)cc1 (stereo not given) | 0.197 | 0.028 | 0.065 | 0.11 | 75 | – | – | – | – | – | –
9 | CCCc1cc(C(=O)OC)cc(CCC)c1OC(C(=O)O)c1ccccc1 (stereo not given) | 1.1 | – | 0.063 | – | – | – | – | – | – | – | –
10 | CCCc1c(OC(C(=O)O)c2ccccc2)c(Cl)cc2c(CC)noc12 (stereo not given) | – | 0.162 | 0.038 | 1.12 | – | 312 | 1.22 | -11 | -9 | 0.34 | FPG correction (Mus musculus [22]): 47%; FPG correction (Mus musculus [23]): 10%; Ki [8]: Partially active
11 | CCCc1cc(C(=O)OC)cc(Cl)c1OC(C(=O)O)c1ccccc1 (stereo not given) | 8.53 | – | 0.057 | – | – | – | – | – | – | – | –
12 | CCCc1cc2c(C(F)(F)F)noc2c(CCC)c1OC(C(=O)O)c1ccccc1 (stereo not given) | 0.956 | 0.015 | 0.037 | 0.365 | – | 276 | 1.05 | -52 | -27 | 0.28 | bioavailability [24]: 11%; FPG correction (Mus musculus [6]): 91%
13 | CCCc1cc2c(C(F)(F)F)noc2c(CCC)c1OC(C(=O)O)c1ccc(C(C)C)cc1 (stereo not given) | – | – | – | – | 61 | – | – | – | – | – | FPG correction (Mus musculus [11]): 31%
14 | CCCc1cc2c(CC)noc2c(CCC)c1OC(C(=O)O)c1ccccc1 (stereo not given) | 2.68 | 0.08 | 0.061 | 0.56 | – | – | – | – | – | – | –
15 | CCCc1cc2c(C(F)(F)F)noc2c(CCC)c1OC(C(=O)O)c1ccc(OCc2ccccn2)cc1 (stereo not given) | 0.268 | 0.019 | 0.064 | 0.047 | – | 297 | 1.15 | -47 | -38 | 0.42 | FPG correction (Mus musculus [6]; 30 mg/kg): 90% and 51%
16 | CCCc1cc(C(=O)OC)cc(C)c1OC(C(=O)O)c1ccccc1 (stereo not given) | 5.94 | – | 0.028 | – | – | – | – | – | – | – | –
17 | CCCc1cc2c(C(F)(F)F)noc2c(CCC)c1OC(C(=O)O)c1ccc(Cl)cc1 (stereo not given) | 0.175 | 0.01 | 0.105 | 0.11 | 74 | 297 | 1.17 | -56 | -23 | 0.22 | FPG correction (Mus musculus [11]): 31%
18 | CC(C)(Oc1ccc(C(=O)c2ccc(Cl)cc2)cc1)C(=O)O [FENOFIBRIC ACID] | – | – | 35 | – | – | – | – | – | – | – | FPG correction (Mus musculus [25]): 17%; Ki [26]: Not Active; Ki [27]: Partially active; Body weight (Rattus norvegicus [28]): 308 g; Heart weight (Rattus norvegicus [29]): 1.18 g; Change (Rattus norvegicus [30]): -23%; Change (Rattus norvegicus [31]): -18%; BAT weight (Rattus norvegicus [32]): 0.33 g
